Results on 13 compounds are retold here after ChEMBL document CHEMBL4257543, “Structural optimization and antibacterial evaluation of rhodomyrtosone B analogues against MRSA strains” (Medchemcomm, 2018).

Molecules are shown by their SMILES. ≈ marks a conversion by molar mass, not a printed value. Calls of active or inactive are those of the source.

For experiment [1], the system named is Staphylococcus aureus. In words: Antibacterial activity against methicillin-resistant Staphylococcus aureus JCSC 4788 by micro dilution susceptibility test. The class given is functional. An outline of the steps: (§1)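 Microbroth dilution MIC in Mueller–Hinton broth following CLSI guidelines, vancomycin as positive control; resazurin added as visible growth indicator. Assays run at least in triplicate.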

The subject of experiment [2] is Staphylococcus aureus. In words: Antibacterial activity against Staphylococcus aureus ATCC 6538 by micro dilution susceptibility test. The class given is functional. In a few lines:
as §1

Experiment [3] concerns Staphylococcus aureus. Kind of experiment: Antibacterial activity against methicillin-resistant Staphylococcus aureus JCSC 4788 at sub-MIC re-passaged at 24 hrs intervals for 5 times by micro dilution susceptibility test. The format is functional, organism-based. An outline of the steps: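 Exponential-phase MRSA JCSC 4788 at 37 °C passaged into fresh MHB containing compound at a sub-inhibitory concentration and re-passaged at 24 h intervals up to at least 20 passages; MIC then redetermined by CLSI microbroth dilution in MHB. Resistance defined as a more than 4-fold increase over the initial MIC.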

Experiment [4] deals with Staphylococcus aureus. In words: Ratio of MIC for methicillin-resistant Staphylococcus aureus JCSC 4788 re-passaged at 24 hrs intervals for 20 times to MIC for methicillin-resistant Staphylococcus aureus JCSC 4788. The class given is functional. In a few lines: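 Sequential passaging of MRSA JCSC 4788 in MHB with sub-inhibitory compound at 24 h intervals for at least 20 passages at 37 °C. MIC after passaging, by CLSI microbroth dilution, is divided by the initial MIC. Resistance is defined as a rise of more than 4-fold.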

The subject of experiment [5] is Staphylococcus aureus. Kind of experiment: Antibacterial activity against Staphylococcus aureus ATCC 29213 by micro dilution susceptibility test. The class given is functional. An outline of the steps: as §1
Experiment [6] has as its system Staphylococcus aureus. In words: Antibacterial activity against Staphylococcus aureus CMCC 26003 by micro dilution susceptibility test. The class given is functional. In a few lines:
as §1

Experiment [7] concerns Staphylococcus aureus. Kind of experiment: Antibacterial activity against methicillin-resistant Staphylococcus aureus JCSC 2172 by micro dilution susceptibility test. The class given is functional. In a few lines: as §1
Experiment [8] relates to Staphylococcus aureus. Kind of experiment: Antibacterial activity against methicillin-resistant Staphylococcus aureus JCSC 3063 by micro dilution susceptibility test. The class given is functional. In a few lines:
as §1

In experiment [9] the test system is Staphylococcus aureus. In words: Antibacterial activity against methicillin-resistant Staphylococcus aureus JCSC 4469 by micro dilution susceptibility test. The class given is functional. In a few lines:
as §1

Experiment [10] relates to Staphylococcus aureus. In words: Antibacterial activity against methicillin-resistant Staphylococcus aureus JCSC 4744 by micro dilution susceptibility test. The class given is functional. An outline of the steps: as §1
Experiment [11] relates to Staphylococcus aureus. In words: Antibacterial activity against methicillin-resistant Staphylococcus aureus NCTC 10442 by micro dilution susceptibility test. The class given is functional. An outline of the steps: as §1
Experiment [12] concerns Staphylococcus aureus. Kind of experiment: Antibacterial activity against methicillin-resistant Staphylococcus aureus N315 by micro dilution susceptibility test. The class given is functional. An outline of the steps: as §1
For experiment [13], the system named is Staphylococcus aureus. Kind of experiment: Antibacterial activity against methicillin-resistant Staphylococcus aureus 85/2082 by micro dilution susceptibility test. The class given is functional. An outline of the steps: as §1
The test system of experiment [14] is Bacillus cereus. Kind of experiment: Antibacterial activity against Bacillus cereus ATCC 10876 by micro dilution susceptibility test. The class given is functional. An outline of the steps: (§2)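 Microbroth dilution MIC in Mueller–Hinton broth following CLSI guidelines, with vancomycin as positive control; assays run at least in triplicate.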
For experiment [15], the system named is Cutibacterium acnes. Kind of experiment: Antibacterial activity against Propionicibacterium acnes ATCC 6919 by micro dilution susceptibility test. The class given is functional. An outline of the steps: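 Microbroth dilution MIC in Mueller–Hinton broth following CLSI guidelines; […]; resazurin added as visible growth indicator; vancomycin positive control; at least triplicate.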

For experiment [16], the system named is Enterococcus faecalis. Kind of experiment: Antibacterial activity against Enterococcus faecalis ATCC 29212 by micro dilution susceptibility test. The format is functional. An outline of the steps:
as §2

Experiment [17] has as its system Staphylococcus epidermidis. In words: Antibacterial activity against Staphylococcus epidermidis ATCC 12228 by micro dilution susceptibility test. The class given is functional. In a few lines: as §2
Experiment [18] deals with Enterococcus faecium. In words: Antibacterial activity against vancomycin-resistant Enterococcus faecium by micro dilution susceptibility test. The class given is functional. In a few lines:
as §1

In experiment [19] the test system is Paenibacillus polymyxa. In words: Antibacterial activity against Bacillus polymyxa GIM 1.467 by micro dilution susceptibility test. The class given is functional. An outline of the steps: as §2
Experiment [20] concerns Paenibacillus polymyxa. Kind of experiment: Antibacterial activity against Bacillus polymyxa ATCC 842 by micro dilution susceptibility test. The format is functional. An outline of the steps: as §2
The test system of experiment [21] is Escherichia coli. In words: Antibacterial activity against Escherichia coli ATCC 8739 by micro dilution susceptibility test. The class given is functional. An outline of the steps:
as §2

Experiment [22] deals with Salmonella typhi. Kind of experiment: Antibacterial activity against Salmonella typhi CMCC 44102 by micro dilution susceptibility test. The format is functional, Salmonella enterica subsp. enterica serovar Typhi. The settings on record: Salmonella enterica. In a few lines: as §1
Experiment [23] relates to Shigella dysenteriae. Kind of experiment: Antibacterial activity against Shigella dysenteriae CMCC 51252 by micro dilution susceptibility test. The class given is functional. In a few lines:
as §1

Experiment [24] has as its system Candida albicans. Kind of experiment: Antibacterial activity against Candida albicans ATCC 10231 by micro dilution susceptibility test. The class given is functional. An outline of the steps:
as §2

For the compound `CC(C)CC(=O)c1c(O)cc2c(c1O)C(CC(C)C)C1=C(O2)C(C)(C)C(=O)C(C)(C)C1=O` (stereo unspecified), the MIC in experiment [1] and in experiment [2] was 1 µg/mL (≈ 2.26 µM) each time.

Consider `CC(C)CC1C2=C(Oc3c(C(=O)C4CCC4)c(O)cc(O)c31)C(C)(C)C(=O)C(C)(C)C2=O` (stereo unspecified), for which the MIC (as a rule, the smallest concentration in the dilution series that meets the test's criterion for growth inhibition) in experiment [1] was found to be 8 µg/mL (≈ 18.2 µM); in experiment [2], 4 µg/mL (≈ 9.08 µM).

On to `CC(C)CC1C2=C(Oc3cc(O)cc(O)c31)C(C)(C)C(=O)C(C)(C)C2=O` (stereo unspecified), for which the MIC in [1] is 256 µg/mL (≈ 714 µM); in experiment [2] it was greater than 256 µg/mL.

As for `CCCCCCCCCCCCCCCC(=O)c1c(O)cc(O)c2c1OC1=C(C(=O)C(C)(C)C(=O)C1(C)C)C2CC(C)C` (stereo unspecified), the minimal inhibitory concentration (MIC) in [1] and in [2] was greater than 256 µg/mL in each case.

With `CCCCCCCCC(=O)c1c(O)cc(O)c2c1OC1=C(C(=O)C(C)(C)C(=O)C1(C)C)C2CC(C)C` (stereo unspecified), the MIC in experiment [1] was 0.5 µg/mL (≈ 1 µM); in experiment [2] it was 0.25 µg/mL (≈ 0.501 µM).

Regarding `CCCCCCCCCC(=O)c1c(O)cc(O)c2c1OC1=C(C(=O)C(C)(C)C(=O)C1(C)C)C2CC(C)C` (stereo unspecified), the MIC in experiment [1] and in experiment [2] was 0.5 µg/mL (≈ 0.975 µM) each time.

Consider `CC(C)CC1C2=C(Oc3c(C(=O)C4CCCCC4)c(O)cc(O)c31)C(C)(C)C(=O)C(C)(C)C2=O` (stereo unspecified), for which the MIC in experiment [1] worked out at 4 µg/mL (≈ 8.54 µM); in [2] it was 2 µg/mL (≈ 4.27 µM).

With `CC(C)CC1C2=C(Oc3c(C(=O)Cc4ccccc4)c(O)cc(O)c31)C(C)(C)C(=O)C(C)(C)C2=O` (stereo unspecified), the MIC in [1] and in [2] was 4 µg/mL (≈ 8.39 µM) each time.

As for `CC1COc2c(N3CCN(C)CC3)c(F)cc3c(=O)c(C(=O)O)cn1c23` (stereo unspecified) [OFLOXACIN], the outcome in experiment [3] was inactive. Besides, the Ratio in [4] is listed as 16.

With `CC(=O)c1c(O)cc(O)c2c1OC1=C(C(=O)C(C)(C)C(=O)C1(C)C)C2CC(C)C` (stereo unspecified), the MIC in experiment [1] and in experiment [2] was 4 µg/mL (≈ 9.99 µM) in each case.

On to `CCCCC(=O)c1c(O)cc(O)c2c1OC1=C(C(=O)C(C)(C)C(=O)C1(C)C)C2CC(C)C` (stereo unspecified), for which the minimum inhibitory concentration (MIC) was determined as 1 µg/mL (≈ 2.26 µM) in [1] and 0.5 µg/mL (≈ 1.13 µM) in [2].

As for `CCCCCCC(=O)c1c(O)cc(O)c2c1OC1=C(C(=O)C(C)(C)C(=O)C1(C)C)C2CC(C)C` (stereo unspecified), the MIC in experiment [1] came out at 0.5 µg/mL (≈ 1.06 µM); in experiment [2], 0.25 µg/mL (≈ 0.531 µM).

Take `CC(C)CC(=O)c1c(O)cc(O)c2c1OC1=C(C(=O)C(C)(C)C(=O)C1(C)C)C2CC(C)C` (stereo unspecified): the MIC is 1 µg/mL (≈ 2.26 µM) in experiment [1]; 0.5 to 1 µg/mL (≈ 1.13 to 2.26 µM) in experiment [2]; 1 µg/mL (≈ 2.26 µM) in experiment [5]; 0.5 µg/mL (≈ 1.13 µM) in [6]; 0.5 µg/mL (≈ 1.13 µM) in experiment [7]; 0.5 µg/mL (≈ 1.13 µM) in experiment [8]. Further, the MIC was found to be 0.5 µg/mL (≈ 1.13 µM) in experiment [9]; 0.5 µg/mL (≈ 1.13 µM) in [10]; 1 µg/mL (≈ 2.26 µM) in experiment [11]; 1 µg/mL (≈ 2.26 µM) in experiment [12]; 1 µg/mL (≈ 2.26 µM) in experiment [13]; 0.5 µg/mL (≈ 1.13 µM) in experiment [14]. The MIC in experiment [15] was 0.5 µg/mL (≈ 1.13 µM); in experiment [16] it was 1 µg/mL (≈ 2.26 µM); in experiment [17] it was 1 µg/mL (≈ 2.26 µM); in experiment [18], 2 µg/mL (≈ 4.52 µM); in [19] it was greater than 32 µg/mL; in experiment [20], greater than 32 µg/mL. In addition, the minimum inhibitory concentration (MIC) in experiment [21], in experiment [22], in [23] and in experiment [24] was greater than 32 µg/mL in each case.
